From ChEMBL document CHEMBL1156009, “Eleven amino acid glucagon-like peptide-1 receptor agonists with antidiabetic activity” (J Med Chem, 2009)
pEC50, pIC50: −log10 of the molar value. Calls of active or inactive are those of the source. No cut-off for these calls is given here. Square brackets hold non-standard residues; d marks the D form. Peptide text beside a SMILES is read from it. Bip(2'-Et-4'-OMe) = CCc1cc(OC)ccc1-c1ccc(C[C@H](N)C(=O)O)cc1; Bip(2'-Me) = Cc1ccccc1-c1ccc(C[C@H](N)C(=O)O)cc1; αMePhe(2,6-F2) = C[C@](N)(Cc1c(F)cccc1F)C(=O)O; αMePhe(2-F) = C[C@](N)(Cc1ccccc1F)C(=O)O; Aib = CC(C)(N)C(=O)O

Tests used:
[1] = target: Glucagon-like peptide 1 receptor (Homo sapiens, UniProt P43220); test: Agonist activity at human GLP1R expressed in CHO cells assessed as stimulation of intracellular [3H]cAMP accumulation after 30 mins by scintillation proximity assay; format: functional, cell-based
Procedure, shortened: (§1)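 CHO cells stably expressing human or mouse GLP-1R, grown in F-12 with 10% FBS plus Geneticin (0.4 mg/mL human, 1 mg/mL mouse), plated 2×10^4/well overnight. Half-log dilutions made in DMSO, then in DPBS with 0.1 mM IBMX and 0.05% BSA (final 1% DMSO). Cells exposed 30 min. cAMP read by SPA and converted to pmol via standard curve. Duplicates, at least three separate runs.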

[2] = Half life in patient with type 2 diabetes at 2.5 to 25 nmol, iv administered as bolus dose; format: ADME, organism-based; conditions: human, in vivo
[3] = target: T1, Glucagon-like peptide 1 receptor (Mus musculus, UniProt O35659); test: Agonist activity at mouse GLP1R expressed in CHO cells assessed as stimulation of intracellular [3H]cAMP accumulation by scintillation proximity assay; format: functional, cell-based; procedure, shortened: as §1
T1 sequence (O35659 whole entry): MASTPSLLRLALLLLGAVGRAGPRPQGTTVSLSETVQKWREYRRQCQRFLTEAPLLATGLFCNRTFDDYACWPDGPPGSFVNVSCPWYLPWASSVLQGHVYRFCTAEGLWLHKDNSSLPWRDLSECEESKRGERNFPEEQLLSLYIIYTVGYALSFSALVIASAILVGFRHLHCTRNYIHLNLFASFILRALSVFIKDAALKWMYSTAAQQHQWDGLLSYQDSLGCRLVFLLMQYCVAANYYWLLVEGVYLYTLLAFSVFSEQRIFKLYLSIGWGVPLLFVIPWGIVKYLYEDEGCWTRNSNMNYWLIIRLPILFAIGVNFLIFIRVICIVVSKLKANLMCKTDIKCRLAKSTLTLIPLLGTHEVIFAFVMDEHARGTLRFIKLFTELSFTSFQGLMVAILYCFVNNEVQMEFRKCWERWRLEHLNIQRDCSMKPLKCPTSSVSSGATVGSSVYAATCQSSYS

Mus musculus [4] = test: Antidiabetic activity in insulin-resistant ob/ob mouse assessed as reduction in plasma glucose level at 300 nmol/kg, sc administered 30 mins before glucose infusion measured after 30 to 180 mins of glucose challenge by intraperitoneal glucose tolerance test; format: functional, organism-based
Procedure, shortened: (§2)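 Male ob/ob mice, 19 weeks old, 6 per group, randomized on fed glucose and body weight. After an 18 h fast, single sc dose in 1:1 propylene glycol/20 mM sodium phosphate pH 7.4 (0.1 mL/100 g) at -30 min. 2 g/kg glucose (50%) given ip at time 0. Tail bleeds at 0, 30, 60, 120 and 180 min into K-EDTA. Glucose measured on analyzer, insulin by ultrasensitive mouse ELISA. ANOVA with Dunnett's test versus vehicle.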

Mus musculus [5] = test: Antidiabetic activity in insulin-resistant ob/ob mouse assessed as increase in plasma insulin level at 300 nmol/kg, sc administered 30 mins before glucose infusion measured after 30 mins of glucose challenge by intraperitoneal glucose tolerance test; format: functional, organism-based; procedure, shortened: as §2
Mus musculus [6] = test: Antidiabetic activity in insulin-resistant ob/ob mouse assessed as increase in plasma insulin level at 300 nmol/kg, sc administered 30 mins before glucose infusion measured after 60 mins of glucose challenge by intraperitoneal glucose tolerance test; format: functional, organism-based; procedure, shortened: as §2
[7] = Cmax in insulin-resistant ob/ob mouse at 300 nmol/kg, sc up to 24 hrs by LC-MS/MS analysis; format: ADME, organism-based; design: dose 300 nmol/kg, route subcutaneous; conditions: in vivo
Procedure, shortened: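 ob/ob mice dosed sc at 300 nmol/kg in 1:1 propylene glycol/20 mM sodium phosphate pH 7.4. Plasma sampled at 1, 2, 4, 6, 8 and 24 h and quantified by LC-MS/MS.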

Canis familiaris = test: Tmin in Beagle dog at 67 ug/kg, sc by LC-MS/MS analysis; format: ADME, organism-based, Canis lupus familiaris; conditions: in vivo, 0.067 mg/kg
[8] = Mean residence time in Beagle dog at 67 ug/kg, sc by LC-MS/MS analysis; format: ADME, organism-based, Canis lupus familiaris; conditions: in vivo, 0.067 mg/kg
[9] = target: T2, Gastric inhibitory polypeptide receptor (Homo sapiens, UniProt P48546); test: Agonist activity at GIPR; format: functional
T2 sequence (P48546 whole entry): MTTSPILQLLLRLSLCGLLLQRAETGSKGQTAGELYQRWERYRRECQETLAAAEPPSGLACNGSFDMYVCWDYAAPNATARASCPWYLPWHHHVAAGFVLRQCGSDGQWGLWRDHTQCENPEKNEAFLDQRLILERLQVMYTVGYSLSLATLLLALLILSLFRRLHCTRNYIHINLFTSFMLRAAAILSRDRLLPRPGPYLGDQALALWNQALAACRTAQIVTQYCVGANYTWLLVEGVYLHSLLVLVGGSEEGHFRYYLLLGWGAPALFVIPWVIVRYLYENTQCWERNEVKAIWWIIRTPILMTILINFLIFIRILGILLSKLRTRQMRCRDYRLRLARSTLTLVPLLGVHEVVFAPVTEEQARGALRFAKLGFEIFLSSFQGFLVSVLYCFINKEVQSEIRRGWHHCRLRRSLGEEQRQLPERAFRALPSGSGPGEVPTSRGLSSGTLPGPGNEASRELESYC

Glucagon receptor = Glucagon receptor (Homo sapiens, UniProt P47871); test: Agonist activity at glucagon receptor; format: functional
[10] = Agonist activity at PACAP receptor; format: functional
[11] = Agonist activity at VIP receptor; format: functional
[12] = target: T3, Parathyroid hormone/parathyroid hormone-related peptide receptor (Homo sapiens, UniProt Q03431); test: Agonist activity at PTHR; format: functional
T3 sequence (Q03431 whole entry): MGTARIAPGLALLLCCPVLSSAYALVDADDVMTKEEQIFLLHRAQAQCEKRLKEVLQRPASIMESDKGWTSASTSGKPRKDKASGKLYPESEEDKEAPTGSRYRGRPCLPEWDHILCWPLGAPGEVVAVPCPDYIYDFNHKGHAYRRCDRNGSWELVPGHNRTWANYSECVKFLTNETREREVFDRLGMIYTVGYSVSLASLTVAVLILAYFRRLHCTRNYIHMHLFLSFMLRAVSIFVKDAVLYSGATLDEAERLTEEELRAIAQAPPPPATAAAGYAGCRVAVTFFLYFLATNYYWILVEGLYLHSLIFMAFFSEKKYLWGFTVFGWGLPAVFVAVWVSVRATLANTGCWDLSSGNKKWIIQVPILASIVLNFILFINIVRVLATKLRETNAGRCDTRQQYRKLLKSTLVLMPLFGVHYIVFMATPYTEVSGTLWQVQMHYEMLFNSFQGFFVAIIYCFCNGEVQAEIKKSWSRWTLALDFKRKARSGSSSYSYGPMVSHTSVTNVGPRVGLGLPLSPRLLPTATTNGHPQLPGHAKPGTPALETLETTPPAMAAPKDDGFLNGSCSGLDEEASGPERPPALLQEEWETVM

Mus musculus [13] = test: Antidiabetic activity in insulin-resistant ob/ob mouse assessed as reduction in plasma glucose level at 30 nmol/kg, sc administered 30 mins before glucose infusion measured after 30 to 180 mins of glucose challenge by intraperitoneal glucose tolerance test; format: functional, organism-based; procedure, shortened: as §2
Mus musculus [14] = test: Antidiabetic activity in insulin-resistant ob/ob mouse assessed as increase in plasma insulin level at 30 nmol/kg, sc administered 30 mins before glucose infusion measured after 30 to 180 mins of glucose challenge by intraperitoneal glucose tolerance test; format: functional, organism-based; procedure, shortened: as §2

Chain of Glucagon-like peptide 1 receptor (Homo sapiens, UniProt P43220) (P43220 whole entry): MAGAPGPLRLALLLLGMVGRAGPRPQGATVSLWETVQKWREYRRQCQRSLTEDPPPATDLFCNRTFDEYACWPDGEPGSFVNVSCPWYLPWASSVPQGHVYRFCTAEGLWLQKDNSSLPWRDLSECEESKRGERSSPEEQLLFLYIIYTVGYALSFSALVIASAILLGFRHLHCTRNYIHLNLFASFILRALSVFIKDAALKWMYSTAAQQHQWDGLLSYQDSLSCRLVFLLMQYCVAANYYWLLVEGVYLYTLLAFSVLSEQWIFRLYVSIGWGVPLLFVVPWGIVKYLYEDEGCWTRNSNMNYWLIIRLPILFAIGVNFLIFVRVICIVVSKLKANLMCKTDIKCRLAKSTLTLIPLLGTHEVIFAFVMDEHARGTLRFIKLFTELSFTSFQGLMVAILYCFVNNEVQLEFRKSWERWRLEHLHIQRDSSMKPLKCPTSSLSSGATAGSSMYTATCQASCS
Chain of Glucagon receptor (P47871 whole entry): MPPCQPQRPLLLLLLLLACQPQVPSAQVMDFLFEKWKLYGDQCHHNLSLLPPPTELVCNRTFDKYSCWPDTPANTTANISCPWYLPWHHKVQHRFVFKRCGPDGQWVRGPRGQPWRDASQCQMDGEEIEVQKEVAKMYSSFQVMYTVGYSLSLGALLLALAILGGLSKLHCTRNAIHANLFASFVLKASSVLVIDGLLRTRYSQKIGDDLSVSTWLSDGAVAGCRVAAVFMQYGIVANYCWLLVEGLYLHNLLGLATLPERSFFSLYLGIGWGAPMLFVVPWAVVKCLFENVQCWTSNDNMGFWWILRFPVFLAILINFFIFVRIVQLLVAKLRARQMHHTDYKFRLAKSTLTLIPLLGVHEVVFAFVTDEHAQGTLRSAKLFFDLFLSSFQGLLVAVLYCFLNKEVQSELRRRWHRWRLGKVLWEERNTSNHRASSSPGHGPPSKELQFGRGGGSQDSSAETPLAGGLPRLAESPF

| pEC50 [1] | pEC50 [3] | Cmax [7] [nM] | Tmin (Canis familiaris) [h] | SMILES | Activity (Mus musculus [4]) | Activity (Mus musculus [5]) | Activity (Mus musculus [6]) | further results |
| --- | --- | --- | --- | --- | --- | --- | --- | --- |
| 10.47 |  |  |  | CC[C@H](C)[C@H](NC(=O)[C@H](Cc1ccccc1)NC(=O)[C@H](CCC(=O)O)NC(=O)[C@H](CCCCN)NC(=O)[C@H](C)NC(=O)[C@H](C)NC(=O)[C@H](CCC(N)=O)NC(=O)CNC(=O)[C@H](CCC(=O)O)NC(=O)[C@H](CC(C)C)NC(=O)[C@@H](NC(=O)[C@H](CO)NC(=O)[C@H](CO)NC(=O)[C@@H](NC(=O)[C@H](CC(=O)O)NC(=O)[C@H](CO)NC(=O)[C@@H](NC(=O)[C@H](Cc1ccccc1)NC(=O)[C@@H](NC(=O)CNC(=O)[C@H](CCC(=O)O)NC(=O)[C@H](C)NC(=O)[C@@H](N)Cc1cnc[nH]1)[C@@H](C)O)[C@@H](C)O)C(C)C)[C@@H](C)O)C(=O)N[C@@H](C)C(=O)N[C@@H](Cc1c[nH]c2ccccc12)C(=O)N[C@@H](CC(C)C)C(=O)N[C@H](C(=O)N[C@@H](CCCCN)C(=O)NCC(=O)N[C@@H](CCCN=C(N)N)C(N)=O)C(C)C |  |  |  | half-life [2]: 2 min |
| 9.92 | 9.10 | > 2000 | 24 | CCc1cc(OC)ccc1-c1ccc(C[C@H](NC(=O)[C@H](CC(=O)O)NC(=O)[C@H](CO)NC(=O)[C@@H](NC(=O)[C@](C)(Cc2c(F)cccc2F)NC(=O)[C@@H](NC(=O)CNC(=O)[C@H](CCC(=O)O)NC(=O)C(C)(C)NC(=O)[C@@H](N)Cc2cnc[nH]2)[C@@H](C)O)[C@@H](C)O)C(=O)N[C@@H](Cc2ccc(-c3ccccc3C)cc2)C(N)=O)cc1 (H-H[Aib]EGT[αMePhe(2,6-F2)]TSD[Bip(2'-Et-4'-OMe)][Bip(2'-Me)]-NH2) | Active | Active | Active | MRT [8]: 20 h |
| 10.06 | 8.62 | > 2000 | 8 | CCc1cc(OC)ccc1-c1ccc(C[C@H](NC(=O)[C@H](CC(=O)O)NC(=O)[C@H](CO)NC(=O)[C@@H](NC(=O)[C@](C)(Cc2ccccc2F)NC(=O)[C@@H](NC(=O)CNC(=O)[C@H](CCC(=O)O)NC(=O)C(C)(C)NC(=O)[C@@H](N)Cc2cnc[nH]2)[C@@H](C)O)[C@@H](C)O)C(=O)N[C@@H](Cc2ccc(-c3ccccc3C)cc2)C(N)=O)cc1 (H-H[Aib]EGT[αMePhe(2-F)]TSD[Bip(2'-Et-4'-OMe)][Bip(2'-Me)]-NH2) | Active | Active | Active | pEC50 [9]: < 5.00; pIC50 [9]: < 5.00; pEC50 (Glucagon receptor): < 5.00; pIC50 (Glucagon receptor): < 5.00; pEC50 [10]: < 5.00; pIC50 [10]: < 5.00; pEC50 [11]: < 5.00; pIC50 [11]: < 5.00; pEC50 [12]: < 5.00; pIC50 [12]: < 5.00; Activity (Mus musculus [13]): Active; Activity (Mus musculus [14]): Active |
